Experimental data collected from several papers.
Lines come from different studies, so protocols differ.
Mc1r: Melanocyte-stimulating hormone receptor (Mc1r, Mus musculus, UniProt Q01727)
PSMB8: Proteasome subunit beta type-8 (PSMB8, Homo sapiens, UniProt P28062)

C[C@@H]1NC(=O)[C@H](CCCNC(=N)N)NC(=O)[C@H](Cc2ccccc2)NC(=O)[C@H](Cc2ccccc2)NC(=O)[C@H](CCCNC(=N)N)NC(=O)[C@@H]2CCCN2C(=O)[C@H]2CCCN2C(=O)[C@H](Cc2ccccc2)NC1=O  EC50 (Mc1r; reporter gene, agonist): > 100000 nM
CC[C@H](C)[C@H](NC(=O)[C@H](CO)NC(=O)[C@H](Cc1ccc(O)cc1)NC(=O)[C@H](CC(=O)O)NC(=O)[C@H](CO)NC(=O)[C@@H](NC(=O)[C@H](Cc1ccccc1)NC(=O)[C@@H](NC(=O)CNC(=O)[C@H](CCC(=O)O)NC(=O)[C@H](C)NC(=O)[C@@H](N)Cc1ccc(O)cc1)[C@@H](C)O)[C@@H](C)CC)C(=O)N[C@@H](C)C(=O)N[C@@H](CCSC)C(=O)N[C@@H](CC(=O)O)C(=O)N[C@@H](CCCCN)C(=O)N[C@H](C(=O)N[C@@H](Cc1c[nH]cn1)C(=O)N[C@@H](CCC(N)=O)C(=O)N[C@@H](CCC(N)=O)C(=O)N[C@@H](CC(=O)O)C(=O)N[C@@H](Cc1ccccc1)C(=O)N[C@H](C(=O)N[C@@H](CC(N)=O)C(=O)N[C@@H](Cc1c[nH]c2ccccc12)C(=O)N[C@@H](CC(C)C)C(=O)N[C@@H](CC(C)C)C(=O)N[C@@H](C)C(=O)N[C@@H](CCC(N)=O)C(=O)N[C@@H](CCCCN)C(=O)NCC(=O)N[C@@H](CCCCN)C(=O)N[C@@H](CCCCN)C(=O)N[C@@H](CC(N)=O)C(=O)N[C@@H](CC(=O)O)C(=O)N[C@@H](Cc1c[nH]c2ccccc12)C(=O)N[C@@H](CCCCN)C(=O)N[C@@H](Cc1c[nH]cn1)C(=O)N[C@@H](CC(N)=O)C(=O)N[C@H](C(=O)N[C@H](C(=O)N[C@@H](CCC(N)=O)C(=O)O)[C@@H](C)O)[C@@H](C)CC)C(C)C)[C@@H](C)CC  EC50 (Glucagon receptor (GCGR, Homo sapiens, UniProt P47871); reporter gene, agonist, luciferase): > 1000 nM
Cc1ncc(C(=O)N[C@@H](CC(C)C)C(=O)N[C@@H](CC(C)C)C(=O)N[C@H](/C=C/S(C)(=O)=O)Cc2ccc(CN)cc2)s1  IC50 (PSMB8; enzyme activity, inhibitor; lysate): > 10000 nM
CCOc1ccc2c(-c3cc(C)nc(Nc4cc(OC)cc(C(F)(F)F)c4)n3)cnn2n1  IC50 (Dual specificity tyrosine-phosphorylation-regulated kinase 1A (DYRK1A, Homo sapiens, UniProt Q13627); enzyme activity, inhibitor): > 10000 nM
Cc1ncc(C(=O)N[C@@H](CC2CCC3CCCCC3C2)C(=O)N[C@@H](CC(C)C)C(=O)N[C@H](/C=C/S(C)(=O)=O)Cc2ccc(CN)cc2)s1 (stereo partly shown)  IC50 (PSMB8; enzyme activity, inhibitor; lysate): > 10000 nM
CSCC[C@H](NC(=O)[C@@H](NC(=O)[C@@H](N)Cc1ccc(O)cc1)C(C)C)C(=O)NCC(=O)N[C@@H](Cc1c[nH]cn1)C(=O)N[C@@H](Cc1ccccc1)C(=O)N[C@@H](CCCNC(=N)N)C(=O)N[C@@H](Cc1c[nH]c2ccccc12)C(=O)N[C@@H](CC(=O)O)C(=O)O  EC50 (Mc1r; reporter gene, agonist): 430 nM
CC1=C(/C=C/C(C)=C/C=C/C(C)=C/C=O)C(C)(C)CCC1  Kd (Cellular retinoic acid-binding protein 2 (CRABP2, Homo sapiens, UniProt P29373, L122E/R112L/R133K); binding, fluorescence): 1.36 nM
CSCC[C@H](N)C(=O)NCC(=O)N[C@@H](Cc1c[nH]cn1)C(=O)N[C@@H](Cc1ccccc1)C(=O)N[C@@H](CCCNC(=N)N)C(=O)N[C@@H](Cc1c[nH]c2ccccc12)C(=O)N[C@@H](CC(=O)O)C(=O)N[C@@H](CCCNC(=N)N)C(=O)N[C@@H](Cc1ccccc1)C(=O)NCC(=O)O  EC50 (Mc1r; reporter gene, agonist): 1590 nM
CN1CCN(c2ccc(Nc3ncc4cc(C#N)c(=O)n(C5CCCC5)c4n3)cc2)CC1  IC50 (Ephrin type-A receptor 1 (EPHA1, Homo sapiens, UniProt P21709); enzyme activity, inhibitor): 57.6 nM
N=C(N)NCCC[C@H](NC(=O)[C@H](CC(=O)O)NC(=O)[C@@H](N)Cc1c[nH]c2ccccc12)C(=O)N[C@@H](Cc1ccccc1)C(=O)NCC(=O)O  EC50 (Mc1r; reporter gene, agonist): > 100000 nM
CC(C)C[C@H](NC(=O)[C@H](Cc1ccccc1)N=[N+]=[N-])C(=O)N[C@@H](CC(F)(F)F)C(=O)N[C@H](/C=C/S(C)(=O)=O)Cc1ccc(CN)cc1  IC50 (PSMB8; enzyme activity, inhibitor; lysate): 1830 nM
CSCC[C@H](NC(=O)[C@@H](NC(=O)[C@@H](N)Cc1ccc(O)cc1)C(C)C)C(=O)NCC(=O)O  EC50 (Mc1r; reporter gene, agonist): > 100000 nM
Cc1ncc(C(=O)N[C@@H](CCC2CCCCC2)C(=O)N[C@@H](CC(C)C)C(=O)N[C@H](/C=C/S(C)(=O)=O)Cc2ccc(CN)cc2)s1  IC50 (PSMB8; enzyme activity, inhibitor; lysate): 410 nM
